Measurements published in ChEMBL document CHEMBL4304801, “ω-Hydroxy isoprenoid bisphosphonates as linkable GGDPS inhibitors” (Bioorg Med Chem Lett, 2019).
pIC50: −log10 of the molar value. Activity calls are given as the source filed them. No cut-off for these calls is given here.

Tests used:
[1] = molecular target: T1, Geranylgeranyl pyrophosphate synthase (Homo sapiens) (UniProt O95749); assay: Inhibition of GGPPs in human RPMI8226 cells assessed as disruption of Rab geranylgeranylation by ELISA; format: cell-based
T1 sequence (whole entry): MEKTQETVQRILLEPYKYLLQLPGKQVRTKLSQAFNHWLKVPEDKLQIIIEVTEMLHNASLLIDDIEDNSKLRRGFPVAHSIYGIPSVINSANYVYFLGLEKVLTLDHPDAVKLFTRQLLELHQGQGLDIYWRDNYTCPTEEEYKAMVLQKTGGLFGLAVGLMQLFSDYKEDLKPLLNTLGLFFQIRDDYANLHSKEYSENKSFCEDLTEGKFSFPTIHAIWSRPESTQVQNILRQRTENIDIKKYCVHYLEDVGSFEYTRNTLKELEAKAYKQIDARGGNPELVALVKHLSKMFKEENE

[2] = molecular target: T2, Farnesyl pyrophosphate synthase (Homo sapiens, UniProt P14324); assay: Inhibition of FDPS (unknown origin) using [14C] IPP and GPP as substrate preincubated for 10 mins followed by substrate addition and measured after 30 min by scintillation counting method
T2 sequence (P14324 whole entry): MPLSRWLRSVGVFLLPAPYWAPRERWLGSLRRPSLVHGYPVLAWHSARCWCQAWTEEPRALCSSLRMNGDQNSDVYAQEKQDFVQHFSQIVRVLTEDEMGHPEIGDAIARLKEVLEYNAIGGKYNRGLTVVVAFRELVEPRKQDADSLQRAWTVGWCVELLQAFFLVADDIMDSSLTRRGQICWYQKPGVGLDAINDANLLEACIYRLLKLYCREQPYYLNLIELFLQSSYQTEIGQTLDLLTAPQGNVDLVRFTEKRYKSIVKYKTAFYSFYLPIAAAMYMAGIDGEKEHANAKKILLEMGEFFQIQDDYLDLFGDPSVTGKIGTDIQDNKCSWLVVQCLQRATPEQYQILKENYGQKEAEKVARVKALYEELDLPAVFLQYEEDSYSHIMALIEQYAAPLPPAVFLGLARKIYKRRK
Outline: (§1)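 Recombinant enzyme donated by outside labs, assayed by a previously described method; each concentration run in duplicate over multiple concentrations, three independent experiments.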

[3] = molecular target: T3, Geranylgeranyl pyrophosphate synthase (Homo sapiens, UniProt O95749); assay: Inhibition of GGDPS (unknown origin) using [14C] IPP and FPP as substrate preincubated for 10 mins followed by substrate addition and measured after 30 min by scintillation counting method; outline: as §1
T3 sequence (O95749 whole entry): T1 sequence (whole entry)

[4] = species: Homo sapiens; assay: Selectivity ratio of IC50 for FDPS (unknown origin) to IC50 for GGDPS (unknown origin)
[5] = molecular target: T1, Geranylgeranyl pyrophosphate synthase (Homo sapiens); assay: Inhibition of GGPPs in human RPMI8226 cells assessed as disruption of Rap1a geranylgeranylation measured after 48 hrs by immunoblot analysis; format: cell-based
Outline: (§2)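 Whole-cell lysates made in RIPA buffer (0.15 M NaCl, 1% deoxycholate, 0.1% SDS, 1% Triton X-100, 0.05 M Tris HCl) with protease/phosphatase inhibitors; protein by BCA; equal protein run on SDS-PAGE, PVDF transfer, primary antibodies, HRP secondaries, ECL detection of Rap1a with β-tubulin as loading reference.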

[6] = molecular target: T1, Geranylgeranyl pyrophosphate synthase (Homo sapiens); assay: Inhibition of GGPPs in human RPMI8226 cells assessed as disruption of Rap1a geranylgeranylation at 1 to 10 uM after 48 hrs by immunoblot analysis; format: cell-based; outline: as §2
[7] = molecular target: T1, Geranylgeranyl pyrophosphate synthase (Homo sapiens); assay: Inhibition of GGPPs in human MM1S cells assessed as disruption of Rap1a geranylgeranylation at 1 to 10 uM after 48 hrs by immunoblot analysis; format: cell-based; outline: as §2

MEC [1]	inhibition [1]	pIC50 [2]	pIC50 [3]	Ratio IC50 [4]	inhibition [5]	inhibition [6]	inhibition [7]	Compound
0.25 µM	Dose-dependent effect	4.09	6.17	121	Dose-dependent effect			C/C(=C/CCn1cc(CC(C)(P(=O)(O)O)P(=O)(O)O)nn1)CC/C=C(\C)CO
10 µM	Dose-dependent effect	4.04	4.94	8	Dose-dependent effect	Active	Active	CC(=CCn1cc(CC(P(=O)(O)O)P(=O)(O)O)nn1)CC/C=C(\C)CO
